Measurements from ChEMBL document CHEMBL1155288, “Novel 1,2,3-thiadiazole derivatives as HIV-1 NNRTIs with improved potency: Synthesis and preliminary SAR studies” (Bioorg Med Chem, 2009).

Tests used:
[1] = tested on: Human immunodeficiency virus 1; experiment: Antiviral activity against HIV1 3B infected in human MT4 cells after 5 days by MTT assay; format: functional, organism-based; conditions: Human immunodeficiency virus 1, 3B, MT4, 120 h
Procedure, shortened: (§1)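 MT-4 cells (6 × 10^5 cells/mL) infected with HIV-1 IIIB or HIV-2 ROD at 100–300 CCID50. Serial fivefold compound dilutions were tested in triplicate wells. Viability was read by MTT reduction at 540 and 690 nm on day 5, using the median OD of three wells. EC50 is the concentration giving 50% protection from viral cytopathic effect.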

[2] = tested on: Human immunodeficiency virus 2; experiment: Antiviral activity against HIV2 ROD infected in human MT4 cells after 5 days by MTT assay; format: functional, organism-based; conditions: Human immunodeficiency virus 2, ISOLATE ROD, MT4, 120 h; procedure, shortened: as §1
[3] = Cytotoxicity against human MT4 cells after 5 days by MTT assay; format: cell-based
Procedure, shortened: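 Mock-infected MT-4 cells (6 × 10^5 cells/mL) received serial fivefold compound dilutions in triplicate wells, run in parallel with the infected series. After 5 days, viability was measured by MTT formazan absorbance at 540 and 690 nm, using the median OD of three wells. CC50 is the concentration reducing OD540 of the mock-infected control by 50%.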

[4] = Selectivity index, ratio of CC50 for human MT4 cells to EC50 for HIV1 3B; format: toxicity, cell-based; conditions: read-out: Ratio CC50/EC50
Procedure, shortened: (§2)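 Ratio CC50/EC50. CC50 comes from mock-infected MT-4 cells and EC50 from HIV-1 IIIB- or HIV-2 ROD-infected MT-4 cells, both from the same 5-day MTT plates.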

[5] = Selectivity index, ratio of CC50 for human MT4 cells to EC50 for HIV2 ROD; format: toxicity, cell-based; conditions: read-out: Ratio CC50/EC50; procedure, shortened: as §2

With `O=C(CSc1snnc1-c1ccc(Br)cc1Br)Nc1ccc(Cl)cc1` the EC50 [1] was 2.19 µM, the EC50 [2] was > 23.3 µM and the CC50 at 120 h [3] was 23.3 µM. The selectivity ratio [4] was 11 and the selectivity ratio [5] was < 1.

With `COC(=O)c1ccsc1NC(=O)CSc1snnc1-c1ccc(Br)cc1Br` the EC50 [1] was 4.01 µM, the EC50 [2] was > 228 µM and the CC50 at 120 h [3] was > 228 µM. The selectivity ratio [4] was > 57 and the selectivity ratio [5] was ≥ 1.

In the case of `O=C(CSc1snnc1-c1ccc(Br)cc1Br)Nc1cccnc1Cl`, the EC50 [1] is reported as 0.0364 µM, the EC50 [2] is reported as > 240 µM and the CC50 at 120 h [3] is reported as > 240 µM. The selectivity ratio [4] was > 6460 and the selectivity ratio [5] was ≥ 1.

For `Cc1ccccc1NC(=O)CSc1snnc1-c1ccc(Br)cc1Br`, the EC50 [1] was 0.52 µM, the EC50 [2] was > 202 µM and the CC50 at 120 h [3] was 202 µM. The selectivity ratio [4] was 381 and the selectivity ratio [5] was < 1.

In the case of `Cc1ccc(NC(=O)CSc2snnc2-c2ccc(Br)cc2Br)cc1`, the EC50 [1] is reported as 1.52 µM, the EC50 [2] is reported as > 24 µM and the CC50 at 120 h [3] is reported as 24 µM. For the same molecule, the selectivity ratio [4] was 16 and the selectivity ratio [5] was < 1.

For `CC(=O)c1ccc(NC(=O)CSc2snnc2-c2ccc(Br)cc2Br)c(Br)c1`, the EC50 [1] was 0.058 µM, the EC50 [2] was > 206 µM and the CC50 at 120 h [3] was > 206 µM. The selectivity ratio [4] was > 3550 and the selectivity ratio [5] was ≥ 1.

With `Cc1ccc(NC(=O)CSc2snnc2-c2ccc(Br)cc2Br)c([N+](=O)[O-])c1` the EC50 [1] was 0.079 µM, the EC50 [2] was > 230 µM and the CC50 at 120 h [3] was > 230 µM. For the same molecule, the selectivity ratio [4] was > 2930 and the selectivity ratio [5] was ≥ 1.

For `Cc1ccc(NC(=O)CSc2snnc2-c2ccc(Br)cc2Br)c(Br)c1`, the EC50 [1] was 0.22 µM, the EC50 [2] was > 216 µM and the CC50 at 120 h [3] was > 216 µM. The selectivity ratio [4] was > 958 and the selectivity ratio [5] was ≥ 1.

With `Cc1ccc2sc(NC(=O)CSc3snnc3-c3ccc(Br)cc3Br)nc2c1` the EC50 [1] was > 23.6 µM, the EC50 [2] was > 23.6 µM and the CC50 at 120 h [3] was 23.6 µM. For the same molecule, the selectivity ratio [4] was < 1 and the selectivity ratio [5] was < 1.

For `Cc1cccc(NC(=O)CSc2snnc2-c2ccc(Br)cc2Br)c1C`, the EC50 [1] was 1.44 µM, the EC50 [2] was > 241 µM and the CC50 at 120 h [3] was 241 µM. The selectivity ratio [4] was 166 and the selectivity ratio [5] was < 1.

For `O=C(CSc1snnc1-c1ccc(Br)cc1Br)Nc1ccccc1[N+](=O)[O-]`, the EC50 [1] was 0.04 µM, the EC50 [2] was > 236 µM and the CC50 at 120 h [3] was > 236 µM. For the same molecule, the selectivity ratio [4] was > 5840 and the selectivity ratio [5] was ≥ 1.

For `O=C(CSc1snnc1-c1ccc(Br)cc1Br)Nc1ccccc1`, the EC50 [1] was 0.54 µM, the EC50 [2] was > 24.8 µM and the CC50 at 120 h [3] was 24.8 µM. For the same molecule, the selectivity ratio [4] was 47 and the selectivity ratio [5] was < 1.

In the case of `O=C(CSc1snnc1-c1ccc(Br)cc1Br)Nc1ccccc1Cl`, the EC50 [1] is reported as 0.083 µM, the EC50 [2] is reported as ≥ 221 µM and the CC50 at 120 h [3] is reported as > 241 µM. For the same molecule, the selectivity ratio [4] was > 2900 and the selectivity ratio [5] was > 1.

With `Cc1cccc(C)c1NC(=O)CSc1snnc1-c1ccc(Br)cc1Br` the EC50 [1] was > 199 µM, the EC50 [2] was > 199 µM and the CC50 at 120 h [3] was ≥ 199 µM. For the same molecule, the selectivity ratio [4] was < 1 and the selectivity ratio [5] was < 1.

With `O=C(CSc1snnc1-c1ccc(Br)cc1Br)Nc1ccccc1F` the EC50 [1] was 0.14 µM, the EC50 [2] was > 27.8 µM and the CC50 at 120 h [3] was ≥ 27.8 µM. The selectivity ratio [4] was > 195 and the selectivity ratio [5] was < 1.

For `O=C(CSc1snnc1-c1ccc(Br)cc1Br)Nc1ccccc1Br`, the EC50 [1] was 0.12 µM, the EC50 [2] was 172 µM and the CC50 at 120 h [3] was > 222 µM. For the same molecule, the selectivity ratio [4] was > 1790 and the selectivity ratio [5] was > 1.

For `O=C(CSc1snnc1-c1ccc(Br)cc1Br)Nc1nccs1`, the EC50 [1] was 4.53 µM, the EC50 [2] was > 87.8 µM and the CC50 at 120 h [3] was 87.8 µM. The selectivity ratio [4] was 19 and the selectivity ratio [5] was < 1.

In the case of `O=C(CSc1snnc1-c1ccc(Br)cc1Br)Nc1ccccn1`, the EC50 [1] is reported as 1.17 µM, the EC50 [2] is reported as > 42.4 µM and the CC50 at 120 h [3] is reported as 42.4 µM. The selectivity ratio [4] was 36 and the selectivity ratio [5] was < 1.
